In ChEMBL document CHEMBL1122971, “Aldosterone antagonists. 1. Synthesis and biological activities of 11 beta,18-epoxypregnane derivatives” (J Med Chem, 1985):
Where “and” joins values, the source holds several entries; their conditions need not be identical. Equal values may be shown once. Calls of active or inactive are those of the source. No cut-off for these calls is given here.

How the values were obtained:
[1] = biological target: T1, Mineralocorticoid receptor (Rattus norvegicus) (UniProt P22199); test: Relative binding affinity against mineralocorticoid receptor of rat kidney at 0 degree centigrade; value ranges from […]-[…]%
T1 sequence (whole entry): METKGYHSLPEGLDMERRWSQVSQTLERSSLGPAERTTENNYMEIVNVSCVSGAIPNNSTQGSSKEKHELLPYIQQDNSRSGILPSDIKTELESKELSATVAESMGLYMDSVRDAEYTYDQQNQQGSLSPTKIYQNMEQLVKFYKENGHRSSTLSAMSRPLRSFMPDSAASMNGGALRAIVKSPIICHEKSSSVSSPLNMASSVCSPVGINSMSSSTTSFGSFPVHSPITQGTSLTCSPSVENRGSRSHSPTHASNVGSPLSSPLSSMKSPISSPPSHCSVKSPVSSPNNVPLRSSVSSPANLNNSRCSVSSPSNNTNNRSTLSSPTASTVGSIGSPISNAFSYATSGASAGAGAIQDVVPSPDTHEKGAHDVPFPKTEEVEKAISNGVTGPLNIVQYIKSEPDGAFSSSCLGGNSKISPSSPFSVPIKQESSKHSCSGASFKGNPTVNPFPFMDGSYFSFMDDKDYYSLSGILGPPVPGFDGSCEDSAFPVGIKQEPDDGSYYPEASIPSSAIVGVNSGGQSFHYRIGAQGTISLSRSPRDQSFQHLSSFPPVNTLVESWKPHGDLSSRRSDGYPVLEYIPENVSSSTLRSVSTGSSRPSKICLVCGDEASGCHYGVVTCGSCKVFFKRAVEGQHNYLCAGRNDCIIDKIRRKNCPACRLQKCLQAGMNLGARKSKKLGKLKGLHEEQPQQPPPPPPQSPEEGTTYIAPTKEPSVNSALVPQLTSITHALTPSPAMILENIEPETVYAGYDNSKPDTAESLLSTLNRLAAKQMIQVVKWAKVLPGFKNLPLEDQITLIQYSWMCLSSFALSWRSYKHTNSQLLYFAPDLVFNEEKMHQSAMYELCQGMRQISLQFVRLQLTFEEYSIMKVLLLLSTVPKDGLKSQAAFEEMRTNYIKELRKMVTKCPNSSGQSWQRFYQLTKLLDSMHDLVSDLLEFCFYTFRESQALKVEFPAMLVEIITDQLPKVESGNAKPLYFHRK

[2] = biological target: T1, Mineralocorticoid receptor (Rattus norvegicus); test: Relative binding affinity against mineralocorticoid receptor of rat kidney at 25 degree centigrade; value ranges from […]-[…]%
[3] = biological target: T1, Mineralocorticoid receptor (Rattus norvegicus); test: Aldosterone (5 ug/kg) antagonist activity for urinary Na/k at 250 ug/kg; assay type: functional; conditions: Urine
Method in brief: (§1)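 Male Slc:Wistar rats, 7 weeks old, bilaterally adrenalectomized 2 days before assay, kept on 0.45% NaCl. Sugar cubes replaced diet the next evening, with 6 mL 0.45% NaCl/100 g given ip that evening and again on assay morning. Aldosterone (5 μg/kg in sesame oil) or none given sc, test compound sc right after. Urinary Na and K measured by atomic absorption; Na/K reported as mean ± SE.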

[4] = biological target: T1, Mineralocorticoid receptor (Rattus norvegicus); test: Aldosterone (5 ug/kg) antagonist activity for urinary Na/k at 25000 ug/kg; assay type: functional; conditions: Urine; method in brief: as §1
[5] = biological target: T1, Mineralocorticoid receptor (Rattus norvegicus); test: Aldosterone (5 ug/kg) antagonist activity for urinary Na/k at 2500 ug/kg; assay type: functional; conditions: Urine; method in brief: as §1
[6] = biological target: T1, Mineralocorticoid receptor (Rattus norvegicus); test: Relative binding affinity against mineralocorticoid receptor of rat kidney at 0 degree Centigrade
Method in brief: (§2)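 Kidney cytosol from male Sprague-Dawley rats (4-8 weeks), adrenalectomized 1-2 days before, prepared in pH 7.5 phosphate buffer with DTT, sucrose and 10 mM molybdate, spun at 200000g. Incubated with competitor (0.4 nM-40 μM) and about 1 nM 3H-aldosterone for 42-48 h at 0 °C or 100-120 min at 25/26 °C. Dextran-coated charcoal separation. RBA = ratio of 50%-inhibition concentrations versus aldosterone standard (=100).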

[7] = biological target: T1, Mineralocorticoid receptor (Rattus norvegicus); test: Relative binding affinity against mineralocorticoid receptor of rat kidney at 25 degree Centigrade; method in brief: as §2
[8] = biological target: T1, Mineralocorticoid receptor (Rattus norvegicus); test: Aldosterone (0 ug/kg) antagonist and agonist activity for urinary Na/k at 2.5 ug/kg; assay type: functional; conditions: Urine; method in brief: as §1
[9] = biological target: T1, Mineralocorticoid receptor (Rattus norvegicus); test: Aldosterone (0 ug/kg) antagonist and agonist activity for urinary Na/k at 25 ug/kg; assay type: functional; conditions: Urine; method in brief: as §1
[10] = biological target: T1, Mineralocorticoid receptor (Rattus norvegicus); test: Aldosterone (5 ug/kg) antagonist and agonist activity for urinary Na/k at 2.5 ug/kg; assay type: functional; conditions: Urine; method in brief: as §1
[11] = biological target: T1, Mineralocorticoid receptor (Rattus norvegicus); test: Aldosterone (5 ug/kg) antagonist and agonist activity for urinary Na/k at 25 ug/kg; assay type: functional; conditions: Urine; method in brief: as §1
[12] = biological target: T2, Androgen receptor (Rattus norvegicus) (UniProt P15207); test: Relative binding affinity against androgen receptor of rat prostate at 0 degree centigrade; N means negative, < 0.1
T2 sequence (whole entry): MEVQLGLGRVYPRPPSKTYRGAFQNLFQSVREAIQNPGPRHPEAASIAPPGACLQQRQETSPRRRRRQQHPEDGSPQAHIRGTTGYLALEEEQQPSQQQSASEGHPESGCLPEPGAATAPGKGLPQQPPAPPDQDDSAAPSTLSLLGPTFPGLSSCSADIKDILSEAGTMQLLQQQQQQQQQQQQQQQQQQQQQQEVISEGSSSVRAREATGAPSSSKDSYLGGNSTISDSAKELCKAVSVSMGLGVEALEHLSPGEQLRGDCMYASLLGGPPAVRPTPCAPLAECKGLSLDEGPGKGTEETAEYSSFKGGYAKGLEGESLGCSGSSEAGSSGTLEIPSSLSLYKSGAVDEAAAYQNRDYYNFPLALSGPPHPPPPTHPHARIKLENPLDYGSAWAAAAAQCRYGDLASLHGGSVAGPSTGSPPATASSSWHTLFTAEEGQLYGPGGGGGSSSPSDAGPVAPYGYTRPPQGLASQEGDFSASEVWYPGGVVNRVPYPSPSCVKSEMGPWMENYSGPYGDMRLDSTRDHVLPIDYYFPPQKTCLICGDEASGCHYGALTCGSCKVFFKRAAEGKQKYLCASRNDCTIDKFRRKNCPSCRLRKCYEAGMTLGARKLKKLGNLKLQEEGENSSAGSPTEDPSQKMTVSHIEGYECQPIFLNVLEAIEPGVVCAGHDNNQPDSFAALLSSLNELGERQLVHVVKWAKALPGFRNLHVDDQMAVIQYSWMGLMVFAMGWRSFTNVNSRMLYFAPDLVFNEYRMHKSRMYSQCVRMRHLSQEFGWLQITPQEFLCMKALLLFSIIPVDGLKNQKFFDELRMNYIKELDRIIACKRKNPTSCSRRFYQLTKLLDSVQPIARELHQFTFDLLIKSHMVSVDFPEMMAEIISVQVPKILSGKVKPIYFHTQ
Method in brief: (§3)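 Ventral prostate cytosol from rats (4-5 weeks) castrated 1 day before, prepared in pH 7.5 phosphate buffer and spun 2 h at 200000g. Incubated with competitor (0.4 nM-40 μM) and 3H-DHT or 3H-methylnandrolone for 16-20 h at 0 °C or 2 h at 15 °C. Dextran-coated charcoal separation. RBA taken against DHT standard (=100); negative means RBA <0.1%.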

[13] = biological target: T2, Androgen receptor (Rattus norvegicus); test: Relative binding affinity against androgen receptor of rat prostate at 15 degree centigrade; N means negative, < 0.1; method in brief: as §3
[14] = biological target: T1, Mineralocorticoid receptor (Rattus norvegicus); test: (§4) Aldosterone (0 ug/kg) antagonist and agonist activity for urinary Na/k at 0 ug/kg; assay type: functional; conditions: Urine; method in brief: as §1
[15] = biological target: T1, Mineralocorticoid receptor (Rattus norvegicus); test: Aldosterone (5 ug/kg) antagonist and agonist activity for urinary Na/k at 0 ug/kg; assay type: functional; conditions: Urine; method in brief: as §1
[16] = biological target: T1, Mineralocorticoid receptor (Rattus norvegicus); test: Aldosterone (0 ug/kg) antagonist and agonist activity for urinary Na/k at 2500 ug/kg; assay type: functional; conditions: Urine; method in brief: as §1
[17] = biological target: T1, Mineralocorticoid receptor (Rattus norvegicus); test: Aldosterone (5 ug/kg) antagonist and agonist activity for urinary Na/k at 2500 ug/kg; assay type: functional; conditions: Urine; method in brief: as §1
[18] = biological target: T1, Mineralocorticoid receptor (Rattus norvegicus); test: as §4; assay type: functional; conditions: Urine; method in brief: as §1; remark: listed apart in the source
[19] = biological target: T1, Mineralocorticoid receptor (Rattus norvegicus); test: Aldosterone (0 ug/kg) antagonist and agonist activity for urinary Na/k at 25000 ug/kg; assay type: functional; conditions: Urine; method in brief: as §1
[20] = biological target: T1, Mineralocorticoid receptor (Rattus norvegicus); test: Aldosterone (5 ug/kg) antagonist and agonist activity for urinary Na/k at 25000 ug/kg; assay type: functional; conditions: Urine; method in brief: as §1
[21] = biological target: T1, Mineralocorticoid receptor (Rattus norvegicus); test: Aldosterone (0 ug/kg) antagonist and agonist activity for urinary Na/k at 250 ug/kg; assay type: functional; conditions: Urine; method in brief: as §1
[22] = biological target: T1, Mineralocorticoid receptor (Rattus norvegicus); test: Aldosterone (5 ug/kg) antagonist and agonist activity for urinary Na/k at 250 ug/kg; assay type: functional; conditions: Urine; method in brief: as §1
[23] = biological target: T1, Mineralocorticoid receptor (Rattus norvegicus); test: Relative binding affinity against mineralocorticoid receptor of rat kidney at 0 degree centigrade; value ranges from 36-63%; method in brief: as §2
[24] = biological target: T1, Mineralocorticoid receptor (Rattus norvegicus); test: Relative binding affinity against mineralocorticoid receptor of rat kidney at 0 degree centigrade; value ranges from 44-58%; method in brief: as §2
[25] = biological target: T1, Mineralocorticoid receptor (Rattus norvegicus); test: Agonist activity for urinary Na/k at 250 ug/kg; assay type: functional; conditions: Urine; method in brief: as §1
[26] = biological target: T1, Mineralocorticoid receptor (Rattus norvegicus); test: Agonist activity for urinary Na/k at 2500 ug/kg; assay type: functional; conditions: Urine; method in brief: as §1
[27] = biological target: T1, Mineralocorticoid receptor (Rattus norvegicus); test: Agonist activity for urinary Na/k at 25000 ug/kg; assay type: functional; conditions: Urine; method in brief: as §1
[28] = biological target: T1, Mineralocorticoid receptor (Rattus norvegicus); test: Aldosterone (0 ug/kg) antagonist activity for urinary Na/k at 0 ug/kg; assay type: functional; conditions: Urine; method in brief: as §1
[29] = biological target: T1, Mineralocorticoid receptor (Rattus norvegicus); test: Aldosterone (5 ug/kg) antagonist activity for urinary Na/k at 0 ug/kg; assay type: functional; conditions: Urine; method in brief: as §1

RBA [6]	RBA [7]	RBA [12]	Activity [14]	Activity [15]	Activity [16]	Activity [17]	SMILES	further results
–	–	–	–	–	–	–	CC(=O)S[C@@H]1CC2=CC(=O)CC[C@]2(C)[C@H]2CC[C@@]3(C)[C@@H](CC[C@@]34CCC(=O)O4)[C@H]12	RBA [1]: 2.3%; RBA [2]: 11%; Activity [3]: 0.93; Activity [4]: 2.83; Activity [5]: 1.47
100%	100%	–	–	–	–	–	C[C@]12CCC(=O)C=C1CC[C@@H]1[C@@H]2[C@@H](O)C[C@]2(C=O)[C@@H](C(=O)CO)CC[C@@H]12	–
320%	270%	inactive	4.8	1	–	–	CC12CCC(=O)C=C1CCC1C3CCC(C(=O)CO)C34COC(C4)[C@@]12F (stereo not given in full)	Activity [8]: 2.8; Activity [9]: 0.3; Activity [10]: 0.7; Activity [11]: 0.1; RBA [13]: inactive
0.1%	0.4%	–	7.7	1.1	6.4	1.6	CC(=O)S[C@@H]1CC2=CC(=O)CCC2(C)C2C3CC4(CO3)C(CC[C@@]43CCC(=O)O3)C21 (stereo not given in full)	–
1.8%	1.1%	–	3.8	1.1 and 0.7	8.8	2.4	CC12CCC(=O)C=C1CCC1C3CC[C@@]4(CCC(=O)O4)C34COC(C4)[C@@H]12 (stereo not given in full)	Activity [18]: 7.7; Activity [19]: 3.8; Activity [20]: 2.2
–	32%	inactive	3.5	0.8	–	–	CC12CCC(=O)C=C1CCC1C3CCC(C(=O)CO)C34COC(C4)[C@@H]12 (stereo not given in full)	Activity [21]: 1.8; Activity [22]: 1.7; RBA [23]: 36%
–	23%	inactive	5.1	0.4	3.5	2.5	CC12CCC(=O)C=C1CCC1C3CC[C@@]4(CCC(=O)O4)C34COC(C4)[C@@]12F (stereo not given in full)	RBA [13]: inactive; RBA [24]: 44%; Activity [25]: 3.42; Activity [26]: 2.7; Activity [27]: 1.95; Activity [28]: 4.07; Activity [29]: 0.75; Activity [3]: 1.33; Activity [4]: 2.13; Activity [5]: 2.08
